Data set [1] concerns the target T1, Aldo-keto reductase family 1 member B1 (Homo sapiens, UniProt P15121). Description: Inhibition of human recombinant AKR1B1 expressed in Escherichia coli BL21(DE3)pLysS using L-idose as substrate by NADPH oxidation based absorbance analysis.
The target of data set [2] is T2, Tyrosine-protein phosphatase non-receptor type 1 (Homo sapiens) (UniProt P18031).
T2 sequence (whole entry): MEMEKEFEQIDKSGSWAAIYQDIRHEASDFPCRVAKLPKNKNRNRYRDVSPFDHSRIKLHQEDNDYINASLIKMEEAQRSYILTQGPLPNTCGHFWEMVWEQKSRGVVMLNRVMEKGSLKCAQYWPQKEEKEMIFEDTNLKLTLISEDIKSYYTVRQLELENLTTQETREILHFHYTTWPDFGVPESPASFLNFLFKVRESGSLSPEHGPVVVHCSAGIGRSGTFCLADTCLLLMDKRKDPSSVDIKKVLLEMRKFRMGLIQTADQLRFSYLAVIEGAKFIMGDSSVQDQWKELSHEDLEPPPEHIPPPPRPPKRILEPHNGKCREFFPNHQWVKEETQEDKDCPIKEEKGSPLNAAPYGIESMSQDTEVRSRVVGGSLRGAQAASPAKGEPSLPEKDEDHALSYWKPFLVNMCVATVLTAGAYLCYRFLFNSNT
Description: Inhibition of N-terminal polyHis-tagged human PTP1B1 (1 to 303 residues) expressed in Escherichia coli BL21(DE3)pLysS assessed as enzyme residual activity using pNPP as substrate at 5 uM by spectrophotometric analysis. In a few lines: (§1)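 His-tagged human PTP1B (1–303) from E. coli BL21(DE3)pLysS, assayed in 0.075 M β,β-dimethylglutarate pH 7.0 with 1 mM EDTA, 0.1 mM DTT and pNPP. Reaction stopped with 0.1 M KOH; p-nitrophenol read at 400 nm. IC50 from 15–16 inhibitor concentrations in triplicate, normalized to control, fitted by nonlinear regression. Single-point residual activity at 5 µM.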

In data set [3] the target is T3, Tyrosine-protein phosphatase non-receptor type 1 (Homo sapiens, UniProt P18031).
T3 sequence (P18031 whole entry): T2 sequence (whole entry)
Description: Mixed non-competitive inhibition of N-terminal polyHis-tagged human PTP1B1 (1 to 303 residues) expressed in Escherichia coli BL21(DE3)pLysS assessed as apparent dissociation constant for ESI complex using pNPP as substrate by Lineweaver-Burk plot analysis. In a few lines: (§2)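 PTP1B initial pNPP hydrolysis rates measured at seven pNPP concentrations (0.5–25 mM) and at least three inhibitor concentrations, in triplicate. Data fitted to Michaelis–Menten; KM and Vmax dependence on inhibitor analysed by Lineweaver–Burk plots.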

Data set [4] concerns the target T4, Tyrosine-protein phosphatase non-receptor type 2 (Homo sapiens, UniProt P17706).
T4 sequence (P17706 whole entry): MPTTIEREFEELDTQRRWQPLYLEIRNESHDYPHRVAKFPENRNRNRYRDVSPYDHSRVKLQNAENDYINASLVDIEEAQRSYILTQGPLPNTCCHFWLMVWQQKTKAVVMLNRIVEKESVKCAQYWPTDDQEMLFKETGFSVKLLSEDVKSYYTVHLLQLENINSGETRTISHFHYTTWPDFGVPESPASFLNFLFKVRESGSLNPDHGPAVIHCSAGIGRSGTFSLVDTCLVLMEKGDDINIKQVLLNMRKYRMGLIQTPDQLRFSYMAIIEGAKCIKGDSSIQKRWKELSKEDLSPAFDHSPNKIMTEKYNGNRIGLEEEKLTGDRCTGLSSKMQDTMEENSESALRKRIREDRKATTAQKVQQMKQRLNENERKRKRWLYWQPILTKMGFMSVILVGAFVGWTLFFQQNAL
Description: Inhibition of N-terminal polyHis-tagged human recombinant TC-PTPb (1 to 415 residues) expressed in Escherichia coli BL21(DE3)pLysS.

The next data set relates to C2C12. Put plainly: Cytotoxicity against mouse C2C12 cells assessed as reduction in cell viability at 20 uM incubated for 24 hrs by MTT assay. The settings on record: c2c12, 24 h. The class given is toxicity, cell-based. In a few lines:
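C2C12 myoblasts were differentiated for 96 h in DMEM with 2% horse serum, then held 24 h in complete medium with 20 µM compound, DMSO vehicle as control. MTT 0.5 mg/mL was added, cells lysed in DMSO, absorbance read, and values normalized to vehicle. Quadruplicate, mean ± SD (n = 4).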
Background: Tetrazolium assays rely on reduction of a dye to a coloured formazan, in cell work by metabolically active cells.

In data set [5] the target is T3, Tyrosine-protein phosphatase non-receptor type 1. Description: Mixed non-competitive inhibition of N-terminal polyHis-tagged human PTP1B1 (1 to 303 residues) expressed in Escherichia coli BL21(DE3)pLysS assessed as apparent dissociation constant for EI complex using pNPP as substrate by Lineweaver-Burk plot analysis. In short, it runs like this:
as §2

For data set [6], the target named is T5, Tyrosine-protein phosphatase non-receptor type 1 (Mus musculus) (UniProt P35821).
T5 sequence (whole entry): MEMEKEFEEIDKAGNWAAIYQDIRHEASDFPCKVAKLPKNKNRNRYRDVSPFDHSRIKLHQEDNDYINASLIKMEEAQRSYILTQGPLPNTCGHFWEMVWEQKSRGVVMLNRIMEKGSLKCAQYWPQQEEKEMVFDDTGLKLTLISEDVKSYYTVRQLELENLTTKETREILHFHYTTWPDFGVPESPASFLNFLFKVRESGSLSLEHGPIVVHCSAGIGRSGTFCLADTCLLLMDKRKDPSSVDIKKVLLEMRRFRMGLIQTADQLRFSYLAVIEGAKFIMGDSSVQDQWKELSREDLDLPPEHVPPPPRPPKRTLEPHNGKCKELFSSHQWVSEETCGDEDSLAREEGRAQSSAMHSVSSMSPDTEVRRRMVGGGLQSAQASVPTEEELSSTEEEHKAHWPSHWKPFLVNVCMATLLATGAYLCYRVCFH
Put plainly: Inhibition of PTP1B in mouse C2C12 cells assessed as increase in Akt phosphorylation by measuring increase in ratio of pAkt to Akt at 20 uM treated for 15 mins by western blot analysis. Format: cell-based. In a few lines:
(§3)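 C2C12 cells starved 24 h, then given 10 nM insulin, 20 µM compound, or both, for 15 min. Washed in cold PBS, lysed in 1X Laemmli buffer, run on SDS-PAGE, blotted to PVDF. Probed with antibodies to phospho-Akt and total Akt, with actin as loading control. Bands quantified; triplicate, mean ± SD (n = 3).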
In general terms: Immunoblotting shows a protein as a band on a membrane.

In data set [7] the target is T3, Tyrosine-protein phosphatase non-receptor type 1. Description: Inhibition of N-terminal polyHis-tagged human PTP1B1 (1 to 303 residues) expressed in Escherichia coli BL21(DE3)pLysS using pNPP as substrate by spectrophotometric analysis. In a few lines: as §1
The target in data set [8] is T5, Tyrosine-protein phosphatase non-receptor type 1 (Mus musculus). Description: Inhibition of PTP1B in mouse C2C12 cells assessed as potentiation of insulin-induced Akt phosphorylation by measuring increase in ratio of pAkt to Akt at 20 uM treated for 15 mins in presence of insulin by western blot analysis. The class given is cell-based. In short, it runs like this:
as §3

In data set [9] the target is T2, Tyrosine-protein phosphatase non-receptor type 1 (Homo sapiens). Description: Reversible inhibition of N-terminal polyHis-tagged human PTP1B1 (1 to 303 residues) expressed in Escherichia coli BL21(DE3)pLysS using pNPP as substrate pretreated with enzyme for 60 mins followed by 400-fold dilution with buffer containing substrate and measured after 15 mins by spectrophotometric analysis. Conditions: time 75.0 min. In a few lines: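 PTP1B incubated 60 min at 37 °C with saturating inhibitor, then diluted 400-fold into assay buffer containing 2.5 mM pNPP. Stopped after 15 min with 0.2 M KOH; absorbance read at 400 nm. Normalized to enzyme diluted with DMSO; mean ± SEM (n = 3).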

Data set [10] has as its target T3, Tyrosine-protein phosphatase non-receptor type 1. Description: Non-competitive inhibition of N-terminal polyHis-tagged human PTP1B1 (1 to 303 residues) expressed in Escherichia coli BL21(DE3)pLysS assessed as apparent dissociation constant for ESI complex using pNPP as substrate by Lineweaver-Burk plot analysis. In a few lines: as §2
Data set [11] has as its target T1, Aldo-keto reductase family 1 member B1. Put plainly: Ratio of Ki for human recombinant AKR1B1 expressed in Escherichia coli BL21(DE3)pLysS assessed as apparent dissociation constant for EI complex to Ki for human recombinant AKR1B1 expressed in Escherichia coli BL21(DE3)pLysS assessed as apparent dissociation constant for ESI complex. In short, it runs like this:
(§4)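 AKR1B1 rates measured at varied L-idose concentrations with and without several inhibitor concentrations, then Lineweaver–Burk analysis. […] Tight binders fitted with the Morrison equation, KM for L-idose taken as 3.8 mM. At least three independent experiments.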

The target is the same in data set [12]. Description: Mixed non-competitive inhibition of human recombinant AKR1B1 expressed in Escherichia coli BL21(DE3)pLysS assessed as apparent dissociation constant for ESI complex using L-idose as substrate by secondary plot analysis. In a few lines: as §4
In data set [13] the target is T3, Tyrosine-protein phosphatase non-receptor type 1. Put plainly: Non-competitive inhibition of N-terminal polyHis-tagged human PTP1B1 (1 to 303 residues) expressed in Escherichia coli BL21(DE3)pLysS assessed as apparent dissociation constant for EI complex using pNPP as substrate by Lineweaver-Burk plot analysis. In a few lines:
as §2

For data set [14], the target named is T1, Aldo-keto reductase family 1 member B1. Put plainly: Mixed non-competitive inhibition of human recombinant AKR1B1 expressed in Escherichia coli BL21(DE3)pLysS assessed as apparent dissociation constant for EI complex using L-idose as substrate by secondary plot analysis. In a few lines:
as §4

Data set [15] has the same target. Put plainly: Reversible inhibition of human recombinant AKR1B1 expressed in Escherichia coli BL21(DE3)pLysS assessed as recovery of enzyme activity using L-idose as substrate measured after extensive dialysis by NADPH oxidation based absorbance analysis. Details: scale not given: the % may be the effect or the level left.
For a further data set, the species on record is Homo sapiens. Put plainly: Selectivity index, ratio of IC50 for inhibition of N-terminal polyHis-tagged human recombinant TC-PTPb (1 to 415 residues) expressed in Escherichia coli BL21(DE3)pLysS to IC50 for inhibition of N-terminal polyHis-tagged human PTP1B1 (1 to 303 residues) expressed in Escherichia coli BL21(DE3)pLysS.

Activity calls are given as the source filed them. The calls are words filed in the database; no cut-off is given here. Where only a bound is given, the exact number is not on record here.

Broadly, the IC50 is the point on the concentration scale where inhibition reaches its midpoint. For `O=C(O)CN1C(=O)/C(=C/c2cccc(OCCCOc3ccccc3)c2)SC1=S`, the IC50 in [1] is 80 nM. Also, the Activity in [2] amounted to 100%.

Consider `O=C(O)CCN1C(=O)/C(=C/c2ccc(OCCCc3ccccc3)cc2)SC1=S`, for which the IC50 in data set [1] was 38200 nM. Moreover, the Activity in [2] was determined as 99.8%.

On to `O=C(O)CN1C(=O)/C(=C/c2cccc(OCCCc3ccccc3)c2)SC1=S`, for which the IC50 in data set [1] came to 50 nM. Besides, the Activity in [2] came out at 81%.

For the molecule `O=C(O)CCN1C(=O)/C(=C/c2cccc(OCCCc3ccccc3)c2)SC1=S`, in data set [1], the IC50 was determined as 1200 nM. Besides, the Activity in [2] worked out at 67.6%.

For `O=C(O)CCN1C(=O)/C(=C/c2ccc(OCCCCc3ccccc3)cc2)SC1=S`, the results for the Ki in [3] and in data set [5] were 2400 nM and 600 nM, respectively. Further, the IC50 in data set [4] came to 9100 nM; in data set [1] it was 60700 nM; in data set [7], 2900 nM. Besides, in the data set on C2C12, the Activity result is reported as “Non-Toxic”. Further, the inhibition entry in [6], in [8] and in data set [9] was “Active” throughout.

In the case of `O=C(O)CN1C(=O)/C(=C/c2ccc(OCCCc3ccccc3)cc2)SC1=S`, the 50% inhibitory concentration (IC50) in [1] was determined as 260 nM. Moreover, the Activity in [2] came to 79%.

Take `O=C(O)CCN1C(=O)/C(=C/c2ccc(OCCCOc3ccccc3)cc2)SC1=S`: in data set [1], the IC50 amounted to 3900 nM. Besides, in data set [2], the Activity turned out to be 74.4%.

Turning to `O=C(O)CN1C(=O)/C(=C/c2ccc(OCCCCc3ccccc3)cc2)SC1=S`, the Ki in data set [10] stood at 17500 nM; in [12] it was 410 nM; in [13], 12100 nM; in data set [14] it was 1300 nM. Besides, the concentration for half-maximal inhibition (IC50) in [4] is 193000 nM; in data set [1], 330 nM; in [7] it was 4000 nM. Besides, the Activity result with C2C12 was “Non-Toxic”; in [15] it was greater than 90%. Moreover, the Ratio Ki in data set [11] was found to be 2. The inhibition result in [6] and in data set [8] was “inactive” in each case. Further, in the data set filed under Homo sapiens, the Ratio IC50 was found to be 48. For the same molecule, in data set [9], the inhibition result was “Active”.

Take `O=C(O)CN1C(=O)/C(=C/c2ccc(OCCCOc3ccccc3)cc2)SC1=S`: the IC50 in data set [1] came out at 220 nM. In addition, the Activity in data set [2] stood at 87.6%.

Consider `O=C(O)CCN1C(=O)/C(=C/c2cccc(OCCCOc3ccccc3)c2)SC1=S`, for which, in data set [1], the IC50 amounted to 2100 nM. The Activity in data set [2] amounted to 77%.

The values above are taken from ChEMBL document CHEMBL5360543, “Designed multiple ligands for the treatment of type 2 diabetes mellitus and its complications: Discovery of (5-arylidene-4-oxo-2-thioxothiazolidin-3-yl)alkanoic acids active as novel dual-targeted PTP1B/AKR1B1 inhibitors” (Eur J Med Chem, 2023).
